In ChEMBL document CHEMBL4229392, “An Efficient Buchwald-Hartwig/Reductive Cyclization for the Scaffold Diversification of Halogenated Phenazines: Potent Antibacterial Targeting, Biofilm Eradication, and Prodrug Exploration” (J Med Chem, 2018):
In brackets after ≈: the same amount, converted by molar mass. Activity calls are given as the source filed them. The calls are words filed in the database; no cut-off is given here.

Assays:
[1] = test system: Staphylococcus aureus; experiment: Antibacterial activity against methicillin-resistant Staphylococcus aureus BAA-1707 after 16 to 18 hrs by broth microdilution method; type: functional
How it was run: (§1)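 CLSI broth microdilution in Lysogeny Broth, eleven two-fold dilutions spanning 0.10–100 µM; ~10^5 cells per well from log-phase culture; DMSO vehicle (top 1% v/v). MIC = lowest concentration preventing growth after 16–18 h at 37 °C, supported by OD600; three independent experiments.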

[2] = test system: Staphylococcus epidermidis; experiment: Antibacterial activity against methicillin-resistant Staphylococcus epidermidis ATCC 35984 after 16 to 18 hrs by broth microdilution method; type: functional
[3] = test system: Enterococcus faecium; experiment: Antibacterial activity against vancomycin-resistant Enterococcus faecium ATCC 700221 after 16 to 18 hrs by broth microdilution method; type: functional; how it was run: as §1
[4] = test system: Staphylococcus aureus; experiment: Bactericidal activity against methicillin-resistant Staphylococcus aureus BAA-1707 planktonic cells after 24 hrs by calgary biofilm device method; type: organism-based
How it was run: (§2)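 Biofilms grown 24 h at 37 °C on Calgary device pegs from mid-log culture diluted 1,000-fold in TSB + 0.5% glucose; washed pegs challenged 24 h at 37 °C with 2-fold serial dilutions. Challenge medium subcultured into fresh TSBG overnight; MBC = concentration without visible turbidity; at least three independent experiments.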

[5] = test system: Staphylococcus aureus; experiment: Induction of biofilm eradication of methicillin-resistant Staphylococcus aureus BAA-1707 after 24 hrs by calgary biofilm device method; type: functional
How it was run: (§3)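 Calgary device: biofilms established 24 h at 37 °C from mid-log culture diluted 1,000-fold in TSBG (0.5% glucose), washed, exposed 24 h to 2-fold serial dilutions, then peg lid moved to fresh TSBG for 24 h recovery. MBEC = lowest concentration giving no turbidity; at least three independent experiments.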

[6] = test system: Staphylococcus epidermidis; experiment: Bactericidal activity against methicillin-resistant Staphylococcus epidermidis ATCC 35984 planktonic cells after 24 hrs by calgary biofilm device method; type: organism-based; how it was run: as §2
[7] = test system: Staphylococcus epidermidis; experiment: Induction of biofilm eradication of methicillin-resistant Staphylococcus epidermidis ATCC 35984 after 24 hrs by calgary biofilm device method; type: functional; how it was run: as §3
[8] = test system: Enterococcus faecium; experiment: Bactericidal activity against vancomycin-resistant Enterococcus faecium ATCC 700221 planktonic cells after 24 hrs by calgary biofilm device method; type: organism-based; how it was run: as §2
[9] = test system: Enterococcus faecium; experiment: Induction of biofilm eradication of vancomycin-resistant Enterococcus faecium ATCC 700221 after 24 hrs by calgary biofilm device method; type: functional; how it was run: as §3
[10] = Hemolytic activity in human RBC at 200 uM after 1 hr relative to control; type: ADME, cell-based, Erythrocyte; conditions: red blood cells (erythrocytes), read-out: Activity
How it was run: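 Human RBCs drawn fresh into EDTA were washed three times in Tris-buffered saline (0.01 M Tris, 0.155 M NaCl, pH 7.2). 2% hRBC suspension was added to compound from DMSO stock, final 200 µM, for 1 h at 37 °C, then centrifuged and supernatant OD405 read. Scaled between DMSO (0%) and Triton X (100%). Three independent experiments.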

[11] = Half life in human serum by LC-MS analysis; type: ADME, cell-free
How it was run: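 Human serum pre-warmed to 37 °C, spiked with prodrug from 10 mM DMSO stock plus internal standard, vortexed, then held 1 to 60 min. At each time point, acetonitrile with 0.5% formic acid was added to precipitate proteins. Released active HP was quantified as its ratio to internal standard against standard curves.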

[12] = Stability in lysogeny broth at 37 degC up to 16 hrs by UV-vis spectrophotometric method; type: physicochemical
How it was run: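 Compound from 10 mM DMSO stock was added to LB pre-warmed to 37 °C and incubated at 37 °C. At each time point it was extracted with an equal volume of ethyl acetate, and UV-vis spectra were scanned from 200 to 700 nm in 2 nm steps.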

[13] = test system: Mycobacterium tuberculosis; experiment: Antibacterial activity against Mycobacterium tuberculosis H37Ra ATCC 25177 after 7 days; type: functional; conditions: H37Ra ATCC 25177, 168 h
How it was run: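 M. tuberculosis H37Ra grown two weeks in Middlebrook 7H9, diluted to OD600 0.01; two-fold serial dilutions 0.024–50 µM (streptomycin positive control, 0.16–340 µM); final DMSO 0.5%. Incubated 7 days at 37 °C; MIC = lowest concentration with no growth, OD600 recorded; three independent experiments.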

[14] = test system: HeLa; experiment: Cytotoxicity against human HeLa cells after 24 hrs by LDH release assy; type: cell-based
How it was run: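 HeLa cells in DMEM with 10% FBS at 37 °C, 5% CO2, dosed at 70-80% confluence with compound diluted in medium at 25, 50 and 100 µM for 24 h. Supernatant mixed with LDH reaction mixture, 30 min at room temperature, stopped, A490 read. Triton X-100 (2% v/v) as maximal-release control, medium only as no-death control, DMSO as vehicle. Three independent experiments.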

[15] = test system: Staphylococcus aureus; experiment: Bactericidal activity against methicillin-resistant Staphylococcus aureus 2 planktonic cells after 24 hrs by calgary biofilm device method; type: organism-based; how it was run: as §2
[16] = test system: Staphylococcus aureus; experiment: Induction of biofilm eradication of methicillin-resistant Staphylococcus aureus 2 after 24 hrs by calgary biofilm device method; type: functional; how it was run: as §3
[17] = test system: Staphylococcus aureus; experiment: Bactericidal activity against methicillin-resistant Staphylococcus aureus BAA-44 planktonic cells after 24 hrs by calgary biofilm device method; type: organism-based; how it was run: as §2
[18] = test system: Staphylococcus aureus; experiment: Induction of biofilm eradication of methicillin-resistant Staphylococcus aureus BAA-44 after 24 hrs by calgary biofilm device method; type: functional; how it was run: as §3
[19] = test system: Staphylococcus aureus; experiment: Antibacterial activity against methicillin-resistant Staphylococcus aureus 2 after 16 to 18 hrs by broth microdilution method; type: functional; how it was run: as §1
[20] = test system: Staphylococcus epidermidis; experiment: Induction of biofilm eradication of methicillin-resistant Staphylococcus epidermidis ATCC 35984 at 1 to 10 uM after 24 hrs by live/dead staining-based fluorescence microscopic method; type: functional, organism-based
How it was run: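 MRSE 35984 mid-log culture diluted 1:1,000, biofilms grown 24 h at 37 °C in compartment dishes, saline-washed, then treated at 1, 5 and 10 µM in fresh medium for 24 h at 37 °C; DMSO negative control. After saline wash, live/dead stained biofilms imaged by fluorescence microscopy; three independent experiments.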

[21] = test system: Staphylococcus aureus; experiment: Antibacterial activity against methicillin-resistant Staphylococcus aureus BAA-1707 after 16 hrs by agar diffusion method; type: functional
[22] = Metal chelating activity assessed as compound-Fe2+ complex formation at 5 mM by UV-vis spectrometry
How it was run: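 HP solutions given ammonium iron(II) sulfate hexahydrate; UV-vis scans 300–700 nm in 2 nm steps, λmax 374 nm. Loss of absorbance at 374 nm taken as loss of free hydroxyphenazine and formation of phenazine–iron(II) complex.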

[23] = Metal chelating activity assessed as compound-copper complex formation by UV-vis spectrometry

SMILES | MIC [1] | MIC [2] | MIC [3] | MBC [4] | MBEC [5] | MBC [6] | MBEC [7] | MBC [8] | MBEC [9] | hemolysis at 1 h, 200 µM [10] | MIC [13] | IC50 [14] | MBC [15] | MBEC [16] | MBC [17] | MBEC [18] | MIC [19] | also measured
CC1=C(C)C(=O)C(COC(=O)OCOc2c(Br)cc(Br)c3nc4ccccc4nc23)=C(C)C1=O | 2.35 µM (≈ 1.39 µg/mL) | 2.35 µM (≈ 1.39 µg/mL) | 9.38 µM (≈ 5.54 µg/mL) | 25 µM (≈ 14.8 µg/mL) | 75 µM | 37.5 µM (≈ 22.1 µg/mL) | 150 µM | 12.5 µM (≈ 7.38 µg/mL) | 9.38 µM | ≤ 1% |  |  |  |  |  |  |  | half-life [11]: 6.3 min; Stability [12]: Stable
Oc1c(Br)cc(Br)c2nc3ccccc3nc12 |  |  | 6.25 µM (≈ 2.21 µg/mL) | 18.8 to 37.5 µM (≈ 6.66 to 13.3 µg/mL) | 150 µM | 50 µM (≈ 17.7 µg/mL) | 100 µM | 23.5 µM (≈ 8.32 µg/mL) | 9.38 µM | ≤ 1% | 25 µM (≈ 8.85 µg/mL) | > 100 µM | 50 µM (≈ 17.7 µg/mL) | 100 µM | 37.5 µM (≈ 13.3 µg/mL) | 150 µM |  | 
Cc1cc(C)c2nc3c(Br)cc(Br)c(O)c3nc2c1 | 0.075 to 0.08 µM (≈ 0.0287 to 0.0306 µg/mL) | 0.1 µM (≈ 0.0382 µg/mL) | 0.2 µM (≈ 0.0764 µg/mL) |  |  |  |  |  |  | 2.2% | 50 µM (≈ 19.1 µg/mL) | > 100 µM |  |  |  |  | 0.3 µM (≈ 0.115 µg/mL) | 
Oc1c(Br)cc(Br)c2nc3cc(Cl)ccc3nc12 | 0.038 µM (≈ 0.0148 µg/mL) | 0.1 µM (≈ 0.0388 µg/mL) |  |  | 4.69 µM | 6.25 µM (≈ 2.43 µg/mL) | 37.5 µM |  |  | ≤ 1% | 3.13 µM (≈ 1.22 µg/mL) | > 100 µM | 6.25 µM (≈ 2.43 µg/mL) | 25 µM | 6.25 µM (≈ 2.43 µg/mL) |  | 0.1 µM (≈ 0.0388 µg/mL) | Activity [20]: Active; inhibition zone (IZ) [21]: 4.25 cm2; Activity [22]: Active; Activity [23]: Active
Oc1c(Br)cc(Br)c2nc3cc(Oc4ccccc4)ccc3nc12 | 0.075 µM (≈ 0.0335 µg/mL) | 0.1 µM (≈ 0.0446 µg/mL) | 0.2 µM (≈ 0.0892 µg/mL) |  |  |  |  |  |  | ≤ 1% | 6.25 µM (≈ 2.79 µg/mL) | > 100 µM |  |  | 25 µM (≈ 11.2 µg/mL) |  | 0.39 µM (≈ 0.174 µg/mL) | 
CCc1ccc2nc3c(O)c(Br)cc(Br)c3nc2c1 | 0.1 µM (≈ 0.0382 µg/mL) | 0.1 µM (≈ 0.0382 µg/mL) | 2.35 µM (≈ 0.898 µg/mL) | 75 µM (≈ 28.7 µg/mL) | 150 µM | 50 µM (≈ 19.1 µg/mL) | 75 µM | 50 µM (≈ 19.1 µg/mL) |  | 3% | 6.25 µM (≈ 2.39 µg/mL) | > 50 µM | 75 µM (≈ 28.7 µg/mL) | 150 µM | 75 µM (≈ 28.7 µg/mL) | 75 µM | 0.59 µM (≈ 0.225 µg/mL) | 
